Results: publication PMC10238757 (Pharmacology Research & Perspectives, 2023)

What was measured:
rats = assay: Dose ranging and good laboratory practice toxicology studies in rats; format: in vivo
healthy participants [1] = assay: Safety and tolerability, relative bioavailability and food effect; format: in vivo, human
Outline: (§1)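 AEs in healthy participants given oral test compound or placebo, recorded with grade and relation to treatment. Laboratory analyses, clinical parameters and suicidality were also monitored. Observation ran 360 h after dosing. Summaries were descriptive, with no formal statistics; parts 1–2 blinded and placebo-controlled, part 3 open-label.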

healthy participants [2] = assay: Safety pooled across study parts; format: in vivo, human
Outline: as §1

dogs = assay: Dose ranging and good laboratory practice toxicology studies in dogs; format: in vivo
healthy participants [3] = assay: Safety and tolerability, multiple ascending dose; format: in vivo, human
Outline: as §1

For `C=C(C)[C@@H]1CC[C@]2(NCCN3CCS(=O)(=O)CC3)CC[C@]3(C)[C@H](CC[C@@H]4[C@@]5(C)CC=C(C6=CC[C@@](COc7ncccc7C#N)(C(=O)O)CC6)C(C)(C)[C@@H]5CC[C@]43C)[C@@H]12` [GSK'937], the “no observed adverse effect level” value (rats) was 10 mg/kg/day, the “Abdominal pain, n occurrences (% of cohort)” value (from here on “Abdominal pain … (% of cohort)”) (healthy participants [1]; 100 mg PiB fed, N=15) was 0 and the “All-cause AEs Grade 2, n occurrences (% of cohort)” value (healthy participants [1]; 100 mg PiB fed, N=15) was 0. For the same compound, the “All-cause AEs Grade 3/4, n occurrences (% of cohort)” value (healthy participants [1]; 100 mg PiB fed, N=15) was 0, the “All-cause AEs, n occurrences (% of cohort)” value (healthy participants [1]; 100 mg PiB fed, N=15) was 2 (13) and the “Constipation, n occurrences (% of cohort)” value (“Constipation … (% of cohort)” for short) (healthy participants [1]; 100 mg PiB fed, N=15) was 0. For the same compound, the “Diarrhea, n occurrences (% of cohort)” value (healthy participants [1]; 100 mg PiB fed, N=15) was 0, the “Drug-related AEs Grade 2, n occurrences (% of cohort)” value (healthy participants [1]; 100 mg PiB fed, N=15) was 0 and the “Drug-related AEs Grade 3/4, n occurrences (% of cohort)” value (healthy participants [1]; 100 mg PiB fed, N=15) was 0. For the same compound, the “Drug-related AEs, n occurrences (% of cohort)” value (healthy participants [1]; 100 mg PiB fed, N=15) was 0, the “Headache, n occurrences (% of cohort)” value (healthy participants [1]; 100 mg PiB fed, N=15) was 0 and the “MDSD, n occurrences (% of cohort)” value (healthy participants [1]; 100 mg PiB fed, N=15) was 0. For the same compound, the “Abdominal pain … (% of cohort)” value (healthy participants [1]; 100 mg tablet fasted, N=15) was 0, the “All-cause AEs Grade 2, n occurrences (% of cohort)” value (healthy participants [1]; 100 mg tablet fasted, N=15) was 2 (13) and the “All-cause AEs Grade 3/4, n occurrences (% of cohort)” value (healthy participants [1]; 100 mg tablet fasted, N=15) was 0. The “All-cause AEs, n occurrences (% of cohort)” value (healthy participants [1]; 100 mg tablet fasted, N=15) was 7 (40), the “Constipation … (% of cohort)” value (healthy participants [1]; 100 mg tablet fasted, N=15) was 0 and the “Diarrhea, n occurrences (% of cohort)” value (healthy participants [1]; 100 mg tablet fasted, N=15) was 0. The “Drug-related AEs Grade 2, n occurrences (% of cohort)” value (healthy participants [1]; 100 mg tablet fasted, N=15) was 0, the “Drug-related AEs Grade 3/4, n occurrences (% of cohort)” value (healthy participants [1]; 100 mg tablet fasted, N=15) was 0 and the “Drug-related AEs, n occurrences (% of cohort)” value (healthy participants [1]; 100 mg tablet fasted, N=15) was 0. For the same compound, the “Headache, n occurrences (% of cohort)” value (healthy participants [1]; 100 mg tablet fasted, N=15) was 2 (13), the “MDSD, n occurrences (% of cohort)” value (healthy participants [1]; 100 mg tablet fasted, N=15) was 0 and the “Abdominal pain … (% of cohort)” value (healthy participants [1]; 100 mg tablet fed, N=17) was 0. The “All-cause AEs Grade 2, n occurrences (% of cohort)” value (healthy participants [1]; 100 mg tablet fed, N=17) was 3 (12), the “All-cause AEs Grade 3/4, n occurrences (% of cohort)” value (healthy participants [1]; 100 mg tablet fed, N=17) was 0 and the “All-cause AEs, n occurrences (% of cohort)” value (healthy participants [1]; 100 mg tablet fed, N=17) was 7 (24). The “Constipation … (% of cohort)” value (healthy participants [1]; 100 mg tablet fed, N=17) was 0, the “Diarrhea, n occurrences (% of cohort)” value (healthy participants [1]; 100 mg tablet fed, N=17) was 0 and the “Drug-related AEs Grade 2, n occurrences (% of cohort)” value (healthy participants [1]; 100 mg tablet fed, N=17) was 0. The “Drug-related AEs Grade 3/4, n occurrences (% of cohort)” value (healthy participants [1]; 100 mg tablet fed, N=17) was 0, the “Drug-related AEs, n occurrences (% of cohort)” value (healthy participants [1]; 100 mg tablet fed, N=17) was 0 and the “Headache, n occurrences (% of cohort)” value (healthy participants [1]; 100 mg tablet fed, N=17) was 2 (12). The “MDSD, n occurrences (% of cohort)” value (healthy participants [1]; 100 mg tablet fed, N=17) was 0, the “AEs considered drug- or treatment-related” value (healthy participants [1]; part 3) was “None” and the “changes in laboratory analyses, clinical parameters, or suicidality” value (healthy participants [1]; part 3) was “No significant changes”. For the same compound, the “deaths or SAEs” value (healthy participants [1]; part 3) was “No deaths or SAEs occurred”, the “participants reporting AEs, n of 17” value (healthy participants [1]; part 3 (41%)) was 7 and the “severity of all AEs in participants receiving GSK'937” value (healthy participants [2]; all study parts) was “grade 1 or 2”. The “dry skin among AEs attributable to GSK'937” value (healthy participants [2]; parts 1 and 2, 1/17) was 6%, the “headache among AEs attributable to GSK'937” value (healthy participants [2]; parts 1 and 2, 2/17) was 12% and the “Gastrointestinal disorders among GSK'937 recipients” value (healthy participants [2]; parts 1 and 2, 13/64) was 20%. The “GI disorders among AEs attributable to GSK'937” value (healthy participants [2]; parts 1 and 2, 14/17) was 82%, the “lowest observed adverse effect level” value (dogs) was 3 mg/kg and the “changes in laboratory analyses, clinical parameters, or suicidality” value (healthy participants [3]; MAD) was “No significant changes”. For the same compound, the “deaths or SAEs” value (healthy participants [3]; MAD) was “no deaths or SAEs”, the “Abdominal pain … (% of cohort)” value (healthy participants [3]; MAD 25 mg QD, N=7) was 0 and the “All-cause AEs Grade 2, n occurrences (% of cohort)” value (healthy participants [3]; MAD 25 mg QD, N=7) was 0. The “All-cause AEs Grade 3/4, n occurrences (% of cohort)” value (healthy participants [3]; MAD 25 mg QD, N=7) was 0, the “All-cause AEs, n occurrences (% of cohort)” value (healthy participants [3]; MAD 25 mg QD, N=7) was 0 and the “Constipation … (% of cohort)” value (healthy participants [3]; MAD 25 mg QD, N=7) was 0. The “Diarrhea, n occurrences (% of cohort)” value (healthy participants [3]; MAD 25 mg QD, N=7) was 0, the “Drug-related AEs Grade 2, n occurrences (% of cohort)” value (healthy participants [3]; MAD 25 mg QD, N=7) was 0 and the “Drug-related AEs Grade 3/4, n occurrences (% of cohort)” value (healthy participants [3]; MAD 25 mg QD, N=7) was 0. For the same compound, the “Drug-related AEs, n occurrences (% of cohort)” value (healthy participants [3]; MAD 25 mg QD, N=7) was 0, the “Headache, n occurrences (% of cohort)” value (healthy participants [3]; MAD 25 mg QD, N=7) was 0 and the “MDSD, n occurrences (% of cohort)” value (healthy participants [3]; MAD 25 mg QD, N=7) was 0. For the same compound, the “Abdominal pain … (% of cohort)” value (healthy participants [3]; MAD 50 mg QD, N=7) was 0.
